From ChEMBL document CHEMBL4732224, “Structure activity refinement of phenylsulfonyl piperazines as antimalarials that block erythrocytic invasion” (Eur J Med Chem, 2021)

What was measured:
HepG2 = assay: Cytotoxicity against human HePG2 cells assessed as growth inhibition after 48 hrs by Cell Titer-Glo assay; type: cell-based; conditions: HepG2, 48 h
Plasmodium falciparum [1] = assay: Antimalarial activity against Plasmodium falciparum 3D7 incubated for 72 hrs by LDH assay; type: functional, organism-based; conditions: 3D7, 72 h
Outline: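 Asexual blood-stage P. falciparum 3D7 parasites were cultured with compound for 72 h, and viability was read by lactate dehydrogenase (LDH) activity.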

[2] = Intrinsic clearance in mouse liver microsomes at 1 uM in presence of NADPH measured up to 60 mins by LC-MS analysis; type: ADME, Microsome; conditions: read-out: CLH
Plasmodium falciparum [3] = assay: Antimalarial activity against Plasmodium falciparum NF54 late stage ([…]) expressing Pfs16-LUC-GFP assessed as growth inhibition by high content imaging assay; type: functional, organism-based
Plasmodium falciparum [4] = assay: Antimalarial activity against Plasmodium falciparum NF54 early stage (1 to 3) expressing Pfs16-LUC-GFP assessed as growth inhibition by high content imaging assay; type: functional, organism-based

With `CC(C(=O)N1CCC(F)(F)CC1)N1CCN(S(=O)(=O)c2ccc(C(C)(C)C)cc2)CC1` (stereo unspecified) the EC50 (HepG2) was > 40 µM and the EC50 (Plasmodium falciparum [1]) was 0.38 µM.
For `CC(C(=O)N1CCCC1)C1CCN(S(=O)(=O)c2ccc(C(C)(C)C)cc2)CC1` (stereo unspecified), the EC50 (HepG2) was > 40 µM, the microsomal CLint at 1 µM [2] was 532 µL/min/mg and the EC50 (Plasmodium falciparum [1]) was > 10 µM.
In the case of `CC(C(=O)N1CCCC1)N1CCN(S(=O)(=O)c2ccc(-c3ccccc3)cc2)CC1` (stereo unspecified), the EC50 (Plasmodium falciparum [1]) is reported as > 10 µM.
For `CC(C(=O)N1CCCC1)N1CCN(S(=O)(=O)c2ccc(Br)cc2)CC1` (stereo unspecified), the EC50 (Plasmodium falciparum [1]) was > 10 µM.
For `COc1ccc2nc3cc(Cl)ccc3c(Nc3cc(CN4CCCC4)c(O)c(CN4CCCC4)c3)c2n1` [PYRONARIDINE], the EC50 (Plasmodium falciparum [3]) was 1.24 µM and the EC50 (Plasmodium falciparum [4]) was 0.053 µM.
For `CCC(C(=O)N1CCCC1)N1CCN(S(=O)(=O)c2ccc(C(C)(C)C)cc2)CC1` (stereo unspecified), the EC50 (HepG2) was > 40 µM and the EC50 (Plasmodium falciparum [1]) was 1.9 µM.
With `CC1CCN(C(=O)C(C)N2CCN(S(=O)(=O)c3ccc(C(C)(C)C)cc3)CC2)CC1` (stereo unspecified) the EC50 (HepG2) was > 40 µM and the EC50 (Plasmodium falciparum [1]) was 1.3 µM.
For `CC(C)c1ccc(S(=O)(=O)N2CCN(C(C)C(=O)N3CCCC3)CC2)cc1` (stereo unspecified), the EC50 (HepG2) was > 40 µM and the EC50 (Plasmodium falciparum [1]) was > 10 µM.
In the case of `CC(C(=O)N1CCCCC1)N1CCN(S(=O)(=O)c2ccc(C(C)(C)C)cc2)CC1` (stereo unspecified), the EC50 (HepG2) is reported as > 40 µM and the EC50 (Plasmodium falciparum [1]) is reported as 0.5 µM.
For `CCCC(C(=O)N1CCCC1)N1CCN(S(=O)(=O)c2ccc(C(C)(C)C)cc2)CC1` (stereo unspecified), the EC50 (Plasmodium falciparum [1]) was > 10 µM.
With `CCNC(=O)C(C)N1CCN(S(=O)(=O)c2ccc(C(C)(C)C)cc2)CC1` (stereo unspecified) the EC50 (Plasmodium falciparum [1]) was > 10 µM.
For `CC(C(=O)N1CCC(C)(C)CC1)N1CCN(S(=O)(=O)c2ccc(C(C)(C)C)cc2)CC1` (stereo unspecified), the EC50 (HepG2) was > 40 µM and the EC50 (Plasmodium falciparum [1]) was 4.3 µM.
In the case of `CC(C(=O)N1CCN(C)CC1)N1CCN(S(=O)(=O)c2ccc(C(C)(C)C)cc2)CC1` (stereo unspecified), the EC50 (HepG2) is reported as > 40 µM and the EC50 (Plasmodium falciparum [1]) is reported as 6.1 µM.
With `CC(C(=O)N(C)Cc1ccccc1)N1CCN(S(=O)(=O)c2ccc(C(C)(C)C)cc2)CC1` (stereo unspecified) the EC50 (HepG2) was > 40 µM and the EC50 (Plasmodium falciparum [1]) was 1.2 µM.
In the case of `CC(C(=O)N1CCCC1)N1CCN(S(=O)(=O)c2ccc(S(F)(F)(F)(F)F)cc2)CC1` (stereo unspecified), the EC50 (Plasmodium falciparum [1]) is reported as > 10 µM.
For `CC(C(=O)N1CCCC1)N1CCN(S(=O)(=O)c2ccc(C(C)(C)CO)cc2)CC1` (stereo unspecified), the EC50 (HepG2) was > 40 µM and the EC50 (Plasmodium falciparum [1]) was > 10 µM.
With `CC(C(=O)N1CCCC1)N1CCN(S(=O)(=O)c2ccc(C(C)(C)C)cc2)C(C)(C)C1` (stereo unspecified) the EC50 (HepG2) was > 40 µM and the EC50 (Plasmodium falciparum [1]) was 1.6 µM.
For `CC(C(=O)N1CCCC1)N1CCN(S(=O)(=O)c2ccc(C(C)(C)C)cc2)[C@H](C)C1` (stereo partly specified), the EC50 (Plasmodium falciparum [1]) was > 10 µM.
For `CC(C(=O)N1CCCC1)N1CCN(S(=O)(=O)c2ccccc2)CC1` (stereo unspecified), the EC50 (Plasmodium falciparum [1]) was > 10 µM.
With `CC(C)(C)c1ccc(S(=O)(=O)N2CCN(CC(=O)N3CCCC3)CC2)cc1` the EC50 (Plasmodium falciparum [1]) was > 10 µM.
In the case of `CC(C(=O)N1CCCC1)N1CCN(S(=O)(=O)c2ccc(C(F)(F)F)cc2)CC1` (stereo unspecified), the EC50 (Plasmodium falciparum [1]) is reported as > 10 µM.
For `CC(C(=O)N1CCCCCC1)N1CCN(S(=O)(=O)c2ccc(C(C)(C)C)cc2)CC1` (stereo unspecified), the EC50 (HepG2) was > 40 µM and the EC50 (Plasmodium falciparum [1]) was 0.65 µM.
For `CC(C(=O)N1C2CCCC1CC2)N1CCN(S(=O)(=O)c2ccc(C(C)(C)C)cc2)CC1` (stereo unspecified), the EC50 (HepG2) was > 40 µM and the EC50 (Plasmodium falciparum [1]) was 0.92 µM.
In the case of `CCC1(CC)c2ccccc2CCN1C(=O)C(C)N1CCN(S(=O)(=O)c2ccc(C(C)(C)C)cc2)CC1` (stereo unspecified), the EC50 (HepG2) is reported as > 40 µM and the EC50 (Plasmodium falciparum [1]) is reported as 1.2 µM.
For `CC(C(=O)N1CCc2ccccc2C12CCCCC2)N1CCN(S(=O)(=O)c2ccc(C(C)(C)C)cc2)CC1` (stereo unspecified), the EC50 (HepG2) was > 40 µM and the EC50 (Plasmodium falciparum [1]) was 2.9 µM.
For `CC(=O)c1ccc(S(=O)(=O)N2CCN(C(C)C(=O)N3CCCC3)CC2)cc1` (stereo unspecified), the EC50 (Plasmodium falciparum [1]) was > 10 µM.
In the case of `CC(C(=O)N(C)c1ccccc1)N1CCN(S(=O)(=O)c2ccc(C(C)(C)C)cc2)CC1` (stereo unspecified), the EC50 (Plasmodium falciparum [1]) is reported as > 10 µM.
With `CC(C(=O)N1CCCC1)N1CCN(S(=O)(=O)c2ccc(C(C)(C)C)cc2)[C@@H](C)C1` (stereo partly specified) the EC50 (HepG2) was > 40 µM and the EC50 (Plasmodium falciparum [1]) was 1.9 µM.
Work on `CC(C(=O)N1CCc2ccccc2C1C)N1CCN(S(=O)(=O)c2ccc(C(C)(C)C)cc2)CC1` (stereo unspecified) yielded an EC50 (HepG2) of 28 µM and an EC50 (Plasmodium falciparum [1]) of 1.2 µM.
For `CC(C(=O)N1CCCC1)N1CCCN(S(=O)(=O)c2ccc(C(C)(C)C)cc2)CC1` (stereo unspecified), the EC50 (HepG2) was > 40 µM and the EC50 (Plasmodium falciparum [1]) was 6.3 µM.
In the case of `CC(C(=O)N1CCCC1)N1CCN(S(=O)(=O)c2ccc([Si](C)(C)C)cc2)CC1` (stereo unspecified), the EC50 (HepG2) is reported as > 40 µM and the EC50 (Plasmodium falciparum [1]) is reported as 1.3 µM.
With `CC(C)C(C(=O)N1CCCC1)N1CCN(S(=O)(=O)c2ccc(C(C)(C)C)cc2)CC1` (stereo unspecified) the EC50 (Plasmodium falciparum [1]) was > 10 µM.
In the case of `CC(C(=O)N1CCNCC1)N1CCN(S(=O)(=O)c2ccc(C(C)(C)C)cc2)CC1` (stereo unspecified), the EC50 (Plasmodium falciparum [1]) is reported as > 10 µM.
For `CC(C(=O)N1CCC2(CC1)CC2)N1CCN(S(=O)(=O)c2ccc(C(C)(C)C)cc2)CC1` (stereo unspecified), the EC50 (HepG2) was > 40 µM and the EC50 (Plasmodium falciparum [1]) was 0.3 µM.
